This is a sample that favours compounds with a hit; in the whole collection about 1.7% have one here.
UBC13 polyUb: inhibitors of human UBC13 polyubiquitin chain formation | P61088 | actives 0.47% (n = 330,000) | TR-FRET | inhibition, % at 20 µM; in the data active = inhibition above about 45%, passing the limit was not always enough; inconclusive = no clear call, values can overlap the other calls
Target sequence (P61088 whole entry, looked up): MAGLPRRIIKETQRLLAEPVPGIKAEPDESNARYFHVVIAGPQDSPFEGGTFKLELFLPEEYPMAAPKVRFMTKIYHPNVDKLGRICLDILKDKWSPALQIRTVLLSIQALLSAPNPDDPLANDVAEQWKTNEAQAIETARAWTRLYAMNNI
Apaf-1 inh: blocks human Apaf-1 apoptosome activity; O14727; reconstituted apoptosome caspase-3 activity, DEVD-Rh110 fluorescence; inhibition, % at 20 µM; actives 0.71% (n = 330,000); active = inhibition of at least 40% at 20 µM;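 also: plate controls were DMSO wells for no effect and DEVD-CHO caspase inhibitor wells for full effect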
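Assay system: Apoptosome proteins | Medium: pH 7.5 Hepes buffer with CHAPS, BSA, DTT | Also added: Cytochrome c and DEVD-Rh110 substrate | Times: 30 min plus 50 min, RT | Detection: Rhodamine 110 fluorescence at Ex 480/Em 540 nm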
EBNA-1 inhibitor: blocks EBNA-1 binding to DNA | EBNA-1 DNA binding, fluorescence polarization | inhibition, % at 14.8 µM | actives 0.34% (n = 300,000) | AID 1950; in the data active = inhibition above about 28%
ZTA DNA inh: counter-screen for EBNA-1 inhibitors: inhibitors of Epstein-Barr virus ZTA; ZTA-DNA binding, fluorescence polarization; actives 0.15% (n = 320,000); inhibition, % at 11 µM; P03206; in the data active = inhibition above about 33%
Target sequence (P03206 whole entry, looked up): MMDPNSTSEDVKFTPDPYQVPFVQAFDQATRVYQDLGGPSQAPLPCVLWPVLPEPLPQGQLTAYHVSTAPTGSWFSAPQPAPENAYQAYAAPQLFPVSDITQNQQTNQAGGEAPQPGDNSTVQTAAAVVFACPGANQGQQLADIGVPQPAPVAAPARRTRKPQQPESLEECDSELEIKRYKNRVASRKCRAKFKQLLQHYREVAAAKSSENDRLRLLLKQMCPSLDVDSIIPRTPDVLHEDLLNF
PREPL inh: inhibits the human prolyl oligopeptidase-like enzyme | Q4J6C6 | recombinant PREPL, fluorescence polarization activity-based probe | inhibition, % at 5.96 µM | actives 0.68% (n = 320,000) | AID 2751; in the data active = inhibition above about 43%;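 also: 0% = enzyme with DMSO and 100% = wells lacking enzyme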
Casp3 counter: counter-screen for UBC13 inhibitors: human caspase-3 inhibition. Recombinant caspase-3, Caspase-Glo 3/7 luminescence, 60 min. shares compounds with UBC13 polyUb. inhibition, % at 20 µM. actives 4% (n = 1,400). AID 488856;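 active = mean inhibition across replicates above about 26%, limit read from the data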;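 also: plate controls were DMSO with caspase-3 for no effect and DMSO wells lacking enzyme for full effect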
UBC13 confirm: human UBC13 polyubiquitin inhibition, confirmed. inhibition, % at 10 µM. AID 488859. shares compounds with UBC13 polyUb. UBC13 polyubiquitination, TR-FRET, biochemical. actives 68% (n = 1,400); in the data active = inhibition above about 45%; inconclusive = no clear call, values can overlap the other calls
Numbers without * were called inactive.

Screening COC(=O)CCC(=O)OC1(C)C(=O)C2=CN(CCc3c[nH]c4ccccc34)C(c3ccc(OC)cc3)=CC2=C(Br)C1=O (stereo not given) returned UBC13 polyUb -34, Apaf-1 inh 6, EBNA-1 inhibitor 5, ZTA DNA inh -2 and PREPL inh 16.
For O=C(CSc1nc2ccsc2c(=O)n1Cc1ccc(C(=O)O)cc1)NCc1ccco1 the results were UBC13 polyUb 61*, Apaf-1 inh -4, EBNA-1 inhibitor -4, ZTA DNA inh 10, PREPL inh -6, Casp3 counter 1 and UBC13 confirm 60*.
Screening COCCN(CCOC)C(=O)c1cc2sc3ccccc3c2s1 returned UBC13 polyUb 4, Apaf-1 inh 8, EBNA-1 inhibitor 12, ZTA DNA inh 12 and PREPL inh 7.
CC(=O)NC(c1cc(Cl)c2ccccc2c1O)C(C)C (stereo not given) was read as UBC13 polyUb 81*, Apaf-1 inh 5, ZTA DNA inh -6, PREPL inh 2, Casp3 counter -4 and UBC13 confirm 56*.
`Cn1c(SCC(=O)NCC2CCCO2)ncc(C(=O)Nc2ccccc2)c1=O` (stereo not given) gave UBC13 polyUb 69*, Apaf-1 inh -1, EBNA-1 inhibitor -5, ZTA DNA inh -5, PREPL inh -8, Casp3 counter 96* and UBC13 confirm 66*.
Screening CCc1cccc(NC(=O)CSC2=NS(=O)(=O)c3ccccc32)c1 returned UBC13 polyUb 47*, Apaf-1 inh -13, EBNA-1 inhibitor 3, ZTA DNA inh 1, PREPL inh -5, Casp3 counter 0 and UBC13 confirm 25.
`COc1ccc(C(=O)Nn2c(C)nc3ccccc3c2=O)cc1` gave UBC13 polyUb 82*, Apaf-1 inh 0, EBNA-1 inhibitor 1, ZTA DNA inh 7, PREPL inh 3, Casp3 counter -8 and UBC13 confirm 84*.
Screening CCC(=O)NC(c1cccs1)c1cc(Cl)c2ccccc2c1O (stereo not given) returned UBC13 polyUb 49*, Apaf-1 inh 6, ZTA DNA inh 1, PREPL inh 8, Casp3 counter -2 and UBC13 confirm 34.
`CCc1ccccc1-n1c(SCC(=O)NC)nnc1-c1ccco1` gave UBC13 polyUb -1, Apaf-1 inh -7, EBNA-1 inhibitor 1, ZTA DNA inh 6 and PREPL inh 6.
Screening C/C(N)=C(/C#N)C(=O)CSc1nc2ccc(C)cc2[nH]1 returned UBC13 polyUb -4, Apaf-1 inh 1, EBNA-1 inhibitor 0, ZTA DNA inh 5 and PREPL inh 16.
O=C(CCc1ccccc1)NNC(=O)c1ccccn1 was read as UBC13 polyUb 50*, Apaf-1 inh -1, EBNA-1 inhibitor 4, ZTA DNA inh 5, PREPL inh -5, Casp3 counter 2 and UBC13 confirm 64*.
COc1ccc(C)c2sc(N(CCCN(C)C)C(=O)c3ccc(S(=O)(=O)N(C)C)cc3)nc12 was read as UBC13 polyUb 49*, Apaf-1 inh -7, EBNA-1 inhibitor -4, ZTA DNA inh -11, PREPL inh 8, Casp3 counter -5 and UBC13 confirm 54*.
Screening COc1cc(CNCCc2c[nH]c3ccccc23)ccc1OCc1ccccc1F returned UBC13 polyUb 47*, Apaf-1 inh 17, EBNA-1 inhibitor 12, ZTA DNA inh 3, PREPL inh -93, Casp3 counter -1 and UBC13 confirm 44.
Screening COc1ccc(NC(=O)CS(=O)CC(=O)Nc2cc(Cl)ccc2OC)cc1 (stereo not given) returned UBC13 polyUb 54*, Apaf-1 inh -6, EBNA-1 inhibitor 7, ZTA DNA inh -6, PREPL inh 0, Casp3 counter -2 and UBC13 confirm 53*.
Screening N#Cc1sc2nc(-c3cccs3)cc(-c3ccc(F)cc3)c2c1N returned UBC13 polyUb 59*, Apaf-1 inh 16, EBNA-1 inhibitor 13, ZTA DNA inh 15, PREPL inh 14, Casp3 counter -2 and UBC13 confirm 34.
`CN(C)CCCNc1nc2sc3c(c2c(=O)n1CCc1ccccc1)CCCCC3` gave UBC13 polyUb 49*, Apaf-1 inh 13, EBNA-1 inhibitor 0, ZTA DNA inh -14, PREPL inh 68*, Casp3 counter -1 and UBC13 confirm 73*.
CN1C(=O)/C(=C/c2cn(CC(=O)N3CCCCC3)c3ccccc23)NC1=S was read as UBC13 polyUb -62 and Apaf-1 inh 12.
`CCCCC(=O)NC(c1ccccc1)c1ccc2cccnc2c1O` (stereo not given) gave UBC13 polyUb -26, Apaf-1 inh 11, EBNA-1 inhibitor 1, ZTA DNA inh 8 and PREPL inh 0.
For CCN(C(=O)c1c(C)noc1C)c1c(N)n(Cc2ccccc2)c(=O)[nH]c1=O the results were UBC13 polyUb 8, Apaf-1 inh -3, ZTA DNA inh -9 and PREPL inh 2.
`c1ccc2nc3c(nc2c1)[nH]c1ccccc13` gave UBC13 polyUb -24, Apaf-1 inh 14, EBNA-1 inhibitor 1, ZTA DNA inh 1 and PREPL inh 1.
`Cc1ccc(NC(=O)C[n+]2ccn(C3=C([O-])c4ccccc4C3=O)c2)cc1` gave UBC13 polyUb 74*, Apaf-1 inh 3, EBNA-1 inhibitor 6, ZTA DNA inh -6, PREPL inh 35, Casp3 counter 4 and UBC13 confirm 65*.
Screening CC(=O)Nc1cccc(NC(=O)COc2nncc3ccccc23)c1 returned UBC13 polyUb 20, Apaf-1 inh -6, EBNA-1 inhibitor -5, ZTA DNA inh -2 and PREPL inh 1.
`NCCCC[C@@H](C(=O)N1CCNCC1)n1cc(CN)nn1` gave UBC13 polyUb 60*, Apaf-1 inh 1, EBNA-1 inhibitor 0, ZTA DNA inh -1, PREPL inh -8, Casp3 counter 3 and UBC13 confirm 47*.
`O=C(CCCCCn1c(=O)[nH]c2ccccc2c1=O)NCCCN1CCN(c2ccccc2F)CC1` gave UBC13 polyUb 63*, Apaf-1 inh 7, EBNA-1 inhibitor -13, ZTA DNA inh -3, PREPL inh 3, Casp3 counter -1 and UBC13 confirm 53*.
For COc1ccc(NC(=O)N(C)C[C@H]2Oc3ccc(NS(=O)(=O)c4ccc(F)cc4)cc3C(=O)N([C@H](C)CO)C[C@@H]2C)cc1 the results were UBC13 polyUb 7, Apaf-1 inh -4 and PREPL inh 10.
Screening NC(=S)N=Nc1c(O)n(C2OC(=O)c3ccccc32)c2ccccc12 (stereo not given) returned UBC13 polyUb 88*, Apaf-1 inh 6, EBNA-1 inhibitor -2, ZTA DNA inh -16, PREPL inh 8, Casp3 counter 0 and UBC13 confirm 104*.
Screening Nc1nc2cc3ccccc3cc2[nH]c1=O returned UBC13 polyUb -14, Apaf-1 inh 5, EBNA-1 inhibitor 0, ZTA DNA inh -13 and PREPL inh 6.
